pIC50: −log10 of the molar value.
Assays:
[1] = Selectivity index, ratio of CC50 for mouse NIH/3T3 cells to IC50 for recombinant Trypanosoma cruzi intracellular amastigotes expressing beta-galactosidase infected in mouse NIH/3T3 cells assessed as parasite growth inhibition incubated for 4 days by resorufin-beta-D-galactopiranoside substrate based fluorescence assay; format: toxicity, cell-based; settings: time 4 day, read-out: Ratio CC50/IC50
[2] = test system: Trypanosoma cruzi; assay: Antitrypanosomal activity against recombinant Trypanosoma cruzi intracellular amastigotes expressing beta-galactosidase infected in mouse NIH/3T3 cells assessed as parasite growth inhibition incubated for 4 days by resorufin-beta-D-galactopiranoside substrate based fluorescence assay; format: functional, organism-based; settings: NIH3T3, 96 h
[3] = Cytotoxicity against rat H9c2 cells assessed as reduction in cell viability; format: cell-based
[4] = Selectivity index, ratio of CC50 for human HEK293 cells assessed as reduction in cell viability measured after 48 hrs by resazurin assay to IC50 for Trypanosoma brucei brucei Lister 427 […] assessed as parasite growth inhibition measured after 48 hrs by alamar blue assay; format: toxicity, cell-based; settings: read-out: Ratio CC50/IC50
[5] = Lipophilicity, logP of the compound; format: physicochemical; settings: octanol/water
[6] = Selectivity index, ratio of CC50 for rat H9c2 cells assessed as reduction in cell viability to IC50 for Trypanosoma cruzi infected in rat H9c2 infected with trypomastigotes from parasite-infected monkey LLC-MK2 cells measured after 72 hrs by DRAQ5 DNA dye based microscopic imaging analysis; format: toxicity; settings: read-out: Ratio CC50/IC50
[7] = Cytotoxicity against human HepG2 cells assessed as reduction in cell viability measured after 48 hrs by CellTiter-Glo assay; format: cell-based
Procedure, shortened: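 HepG2 human hepatoma cells from GSK Biological Reagents and Assay Development (Stevenage, UK); viability read-out per earlier method.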

[8] = Cytotoxicity against human HEK293 cells assessed as reduction in cell viability measured after 48 hrs by resazurin assay; format: cell-based
Procedure, shortened: (§1)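 HEK293 cells from ATCC; Alamar Blue viability read-out run per earlier method.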

[9] = test system: HEK293; assay: Cytotoxicity against human HEK293 cells assessed as reduction in cell viability measured after 48 hrs by resazurin assay relative to control; format: cell-based; settings: hek293, 48 h; procedure, shortened: as §1
[10] = test system: Trypanosoma cruzi; assay: Antitrypanosomal activity against Trypanosoma cruzi infected in rat H9c2 infected with trypomastigotes from parasite-infected monkey LLC-MK2 cells measured after 72 hrs by DRAQ5 DNA dye based microscopic imaging analysis; format: functional, organism-based; settings: H9c2, 72 h
[11] = test system: Trypanosoma brucei brucei; assay: Antitrypanosomal activity against Trypanosoma brucei brucei Lister 427 assessed as parasite growth inhibition measured after 48 hrs by alamar blue assay; settings: Lister 427, 48 h

pIC50 [2] | logP [5] | pIC50 [10] | pIC50 [11] | Structure (SMILES) | selectivity ratio at 96 h [1] | CC50 [3] [µM] | selectivity ratio at 48 h [4] | selectivity ratio at 72 h [6] | CC50 at 48 h [7] [µM] | CC50 at 48 h [8] [µM] | Activity [9] [µM]
6.20 | 4.7 | – | – | CCCn1c(NC(=O)Cc2ccc(Cl)cc2)nc2ccccc21 | 79 | > 50 | 50 | 40 | > 50 | > 83 | –
– | 5.3 | 6.30 | 5.36 | CCCn1c(NC(=O)Cc2ccc(Cl)cc2)nc2cc(Cl)ccc21 | – | 7.94 | – | – | > 50 | – | 84
– | 4.7 | 5.80 | 5.44 | CCCn1c(NC(=O)Cc2cccc(Cl)c2)nc2ccccc21 | – | > 50 | – | – | > 50 | 15 | –
– | 4.9 | 6.00 | 5.54 | CCCn1c(NC(=O)Cc2cccc(Br)c2)nc2ccccc21 | – | > 50 | – | – | > 50 | > 83 | –
– | 5.1 | 5.89 | 5.26 | CCCn1c(NC(=O)Cc2ccc3ccccc3c2)nc2ccccc21 | – | > 50 | – | – | 25 | > 83 | –
– | 4.3 | 5.70 | 5.49 | CCCn1c(NC(=O)Cc2cccc(F)c2)nc2ccccc21 | – | > 50 | – | – | > 50 | > 83 | –
– | 4.7 | 5.70 | 5.64 | CCCn1c(NC(=O)Cc2ccccc2Cl)nc2ccccc21 | – | 25 | – | – | 25 | 14 | –
– | 5.6 | 6.00 | 5.43 | CCCCCn1c(NC(=O)Cc2ccc(Cl)cc2)nc2ccccc21 | – | > 50 | – | – | > 50 | > 83 | –
– | 5.5 | 5.00 | 4.72 | CCCn1c(NC(=O)Cc2ccc(Cl)cc2)nc2c(Br)cccc21 | – | > 50 | – | – | > 50 | – | 54
– | 4 | 5.40 | 5.37 | CCCn1c(NC(=O)Cc2cccc(OC)c2)nc2ccccc21 | – | > 50 | – | – | > 50 | > 83 | –
– | 5.5 | 6.40 | 5.82 | CCCn1c(NC(=O)Cc2ccc(Cl)cc2)nc2ccc(Br)cc21 | – | 13 | – | – | > 50 | > 83 | –
– | 5 | 5.80 | 5.62 | CCCn1c(NC(=O)CCCc2ccccc2)nc2ccccc21 | – | 16 | – | – | > 50 | > 83 | –
– | 4.1 | 5.30 | 5.42 | CCCn1c(NC(=O)c2ccccc2)nc2ccccc21 | – | > 50 | – | – | 25 | > 83 | –
– | 5.6 | 6.00 | 5.49 | CCCn1c(NC(=O)Cc2ccc(OC(F)(F)F)cc2)nc2ccccc21 | – | 10 | – | – | > 50 | > 83 | –
– | 3.8 | 4.40 | < 4.08 | CCCn1c(NC(=O)Cc2ccc(O)cc2)nc2ccccc21 | – | > 50 | – | – | > 50 | > 83 | –

From ChEMBL document CHEMBL4699414, “Hit-to-lead optimization of novel benzimidazole phenylacetamides as broad spectrum trypanosomacides” (RSC Med Chem, 2020)
